Results published in publication PMC3090455 (Analytical biochemistry, 2011).
Values after ≈ are worked out from the molar mass of the structure shown.

Experiments:
human mEH [1] = molecular target: T1, human mEH (Homo sapiens, UniProt P07099); test: Assay conditions optimization with substrate 11, human mEH; format: biochemical
T1 sequence (P07099 1-455): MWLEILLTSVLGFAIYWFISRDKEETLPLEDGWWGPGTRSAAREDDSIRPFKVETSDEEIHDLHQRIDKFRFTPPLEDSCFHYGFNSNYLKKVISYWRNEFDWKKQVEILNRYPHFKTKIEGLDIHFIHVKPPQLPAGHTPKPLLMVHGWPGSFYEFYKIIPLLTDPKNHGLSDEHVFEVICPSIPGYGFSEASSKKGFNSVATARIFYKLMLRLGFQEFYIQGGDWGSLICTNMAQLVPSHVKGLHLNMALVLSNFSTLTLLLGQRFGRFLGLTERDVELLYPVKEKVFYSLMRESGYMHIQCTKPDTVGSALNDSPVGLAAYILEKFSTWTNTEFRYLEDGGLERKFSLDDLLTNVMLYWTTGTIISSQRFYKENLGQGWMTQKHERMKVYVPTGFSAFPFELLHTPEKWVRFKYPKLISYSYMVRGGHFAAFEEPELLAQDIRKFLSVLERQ
Summary of the method: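 Recombinant human mEH from baculovirus, partially purified. Enzyme titrated at 0–10 μg/mL final against 25 μM fluorogenic glycidyl carbonate substrate, in 0.1 M Tris/HCl pH 9.0 with 0.1 mg/mL BSA at 37°C, followed over 30 min. Then 1.6 μg/mL enzyme with substrate compared across six buffers (three pH values) at 30 and 37°C over 10 min, against enzyme-free background. 6-Methoxy-2-naphthaldehyde read at ex 330/em 465 nm.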

human mEH [2] = molecular target: T1, human mEH; test: Specific activity of human mEH for absorbent/fluorescent substrates; format: biochemical; conditions: [S] 50 μM, pH 9.0, 37°C, fluorescent substrates
Summary of the method: (§1)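 Partially purified recombinant enzyme (0.5–80 μg/mL final) in 100 mM Tris/HCl pH 9.0 with 0.1 mg/mL BSA, preincubated 5 min at 37°C. Substrate added at 50 μM final from 5 mM DMSO stock; buffer-only wells gave background. Read kinetically for 5 min: 4-nitrophenol at 450 nm, or fluorescence (coumarin ex 355/em 450; naphthaldehyde ex 330/em 465). Signals converted via standard curves (0.005–0.5 μM); 8 replicates.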

human mEH [3] = molecular target: T1, human mEH; test: High throughput screening end-point assay with 11, human mEH; format: biochemical; conditions: average, n = 4 for each enzyme, 30 min end-point
Summary of the method: (§2)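 End-point screen of a pesticide library at 10 μM final. Recombinant partially purified enzyme (human 1.6, rat 0.5 μg/mL final) in 100 mM Tris/HCl pH 8.5 with 0.1 mg/mL BSA, preincubated with compounds 5 min at 30°C. Substrate added to 25 μM, then 30 min at room temperature in the dark before fluorescence reading (ex 330/em 465 nm). Buffer-only background and full-activity control wells; duplicate averages.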

Substrate solubility = format: physicochemical; conditions: assay buffer, pH 9
rat mEH [4] = molecular target: T2, rat mEH (Rattus norvegicus, UniProt P07687); test: High throughput screening end-point assay with 11, rat mEH; format: biochemical; conditions: average, n = 4 for each enzyme, 30 min end-point
T2 sequence (P07687 1-455): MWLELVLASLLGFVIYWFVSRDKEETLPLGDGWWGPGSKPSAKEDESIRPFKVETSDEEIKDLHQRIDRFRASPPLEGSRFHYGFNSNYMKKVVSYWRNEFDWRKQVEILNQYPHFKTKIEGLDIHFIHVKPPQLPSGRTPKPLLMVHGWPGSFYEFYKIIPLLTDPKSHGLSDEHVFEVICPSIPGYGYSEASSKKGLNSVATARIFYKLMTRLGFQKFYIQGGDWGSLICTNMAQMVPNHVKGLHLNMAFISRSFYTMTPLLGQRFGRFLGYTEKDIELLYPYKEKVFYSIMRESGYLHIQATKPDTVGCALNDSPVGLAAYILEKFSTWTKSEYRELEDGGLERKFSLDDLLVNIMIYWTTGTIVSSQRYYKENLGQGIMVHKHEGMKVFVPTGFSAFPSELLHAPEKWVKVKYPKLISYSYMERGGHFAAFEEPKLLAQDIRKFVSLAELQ
Summary of the method: as §2

human mEH [5] = molecular target: T1, human mEH; test: Kinetic constants determination, human mEH; format: biochemical; conditions: lower than for cSO
rat mEH [6] = molecular target: T2, rat mEH; test: Kinetic constants determination, rat mEH; format: biochemical; conditions: greater
rat mEH [7] = molecular target: T2, rat mEH; test: Specific activity of rat mEH for absorbent/fluorescent substrates; format: biochemical; conditions: [S] 50 μM, pH 9.0, 37°C, fluorescent substrates
Summary of the method: as §1

Background = format: physicochemical
Summary of the method: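 Enzyme-free control wells held Tris/HCl (100 mM, pH 9.0, 0.1 mg/mL BSA), preincubated 5 min at 37°C. Substrate was added from a 5 mM DMSO stock working solution to 50 μM final, and product was read kinetically for 5 min. Read-out was 4-nitrophenol absorbance at […] fluorescence (ex 355/em 450 or ex 330/em 465 nm). Signals were converted to molar amounts via 0.005–0.5 μM standard curves; 8 replicates.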

[8] = HmEH 1.6 μg/mL, 25 μM 11, Tris/HCl pH 9.0, 37°C

COc1ccc2cc(C(C#N)OC(=O)OCC3CO3)ccc2c1 (centres unmarked) [compound 11, Cyano(6-methoxynaphthalen-2-yl)methyl (oxiran-2-ylmethyl) Carbonate]
signal to background ratio (S/B) (human mEH [1]; [8]): ≈ 3 | signal to noise ratio (S/N) (human mEH [1]; [8]): ≈ 40 | decrease of catalytic activity of human mEH on reducing temperature (human mEH [1]; incubation temperature from 37 to 30 °C, all buffers tested, 25 μM 11): ≈ 30% | Human mEH S/B (human mEH [2]): 4 | Human mEH Spec. act. (human mEH [2]): 25 ± 2 nmol/min/mg | Human mEH Z' (human mEH [2]): 0.66 | S/N of HTS assay (human mEH [3]): > 30 | Z' of HTS assay (human mEH [3]): 0.69 ± 0.03 | solubility (Substrate solubility): ~50 µM (≈ 15.7 µg/mL) | S/N of HTS assay (rat mEH [4]): > 30 | Z' of HTS assay (rat mEH [4]): 0.69 ± 0.03 | KM relative to cSO, human mEH (human mEH [5]): ~40 fold | VM/KM relative to cSO and 9, rat mEH (rat mEH [6]): 10 fold | Rat mEH S/B (rat mEH [7]): 5 | Rat mEH S/N (rat mEH [7]): 48 | Rat mEH Spec. act. (rat mEH [7]): 68 ± 4 nmol/min/mg | Rat mEH Z' (rat mEH [7]): 0.73 | reduction of background hydrolysis on reducing pH (Background; Tris/HCl, pH reduced from 9.0 to 8.5, 25 μM 11): ≈ 30% | background hydrolysis (Background; [S] 50 μM, Tris/HCl 100 mM pH 9.0, 0.1 mg/mL BSA, 37°C, fluorescent substrates): 0.018 ± 0.003 nmol/min | reduction of background hydrolysis on reducing temperature (Background; incubation temperature from 37 to 30 °C, 25 μM 11): at least 50%
